Source: ChEMBL document CHEMBL1909632, “New aldehyde and vinylsulfone proteasome inhibitors for targeted melanoma therapy” (Eur J Med Chem, 2011)
Peptide text beside a SMILES is read from it. * marks the point of attachment. Cbz = O=C(OCc1ccccc1)*

Columns and labels:
[1] = Drug uptake in tumor of mouse xenografted with mouse B16 cells after 6 hrs; assay type: ADME, Neoplasm; conditions: in vivo
[2] = Ratio of drug level in tumor to blood in mouse; assay type: ADME, organism-based
[3] = Drug uptake in tumor of mouse xenografted with mouse B16 cells assessed per gram of tissue after 3 hrs; assay type: ADME, Neoplasm; conditions: in vivo
[4] = Drug uptake in tumor of mouse xenografted with mouse B16 cells assessed per gram of tissue after 15 mins; assay type: ADME, Neoplasm; conditions: in vivo, 0.25 h
[5] = Drug uptake in tumor of mouse xenografted with mouse B16 cells assessed per gram of tissue after 72 hrs; assay type: ADME, Neoplasm; conditions: in vivo
[6] = Cytotoxicity against human IPC227F cells after 48 hrs using Hoechst 33342 dye-based fluorescence microplate reader; assay type: functional, cell-based
Procedure, shortened: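 Attached IPC227F human ocular melanoma cells were seeded and grown 24 h at 37 °C, 5% CO2, in DMEM with 10% fetal calf serum. Cells were then given fresh medium with increasing drug concentrations from DMSO stocks (DMSO final 0.025%) for 48 h, PBS-washed and frozen at -80 °C. Hoechst 33342 staining followed at room temperature in the dark. Fluorescence was read at 360/460 nm, survival was expressed as % of untreated control, and IC50 determined.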

| SMILES | IC50 [6] | further results |
| --- | --- | --- |
| CCN(CC)CCNC(=O)c1ccc(C(=O)N[C@@H](CC(C)C)C(=O)N[C@@H](CC(C)C)C(=O)N[C@H](C=O)CC(C)C)c([125I])c1 |  | Drug uptake [1]: 1.2%; Kp [2]: ≥ 1; Drug uptake [3]: 1.2%; Drug uptake [4]: 2.7% |
| CCCN(CCC)CCCCNC(=O)c1ccc([125I])cc1 |  | Drug uptake [5]: 3.2% |
| CCCN(CCC)CCNC(=O)c1ccc(C(=O)N[C@@H](CC(C)C)C(=O)N[C@@H](CC(C)C)C(=O)N[C@H](C=O)CC(C)C)cc1 | 0.71 µM |  |
| CCCN(CCC)CCCCNC(=O)c1ccc(C(=O)N[C@@H](CC(C)C)C(=O)N[C@@H](CC(C)C)C(=O)N[C@H](C=O)CC(C)C)cc1 | 4.18 µM |  |
| CCN(CC)CCNC(=O)c1ccc(C(=O)N[C@@H](Cc2ccccc2)C(=O)N[C@H](/C=C/S(C)(=O)=O)CC(C)C)cc1 | 94.5 µM |  |
| CCN(CC)CCNC(=O)c1ccc(C(=O)N[C@@H](CC(C)C)C(=O)N[C@@H](CC(C)C)C(=O)N[C@H](/C=C/S(C)(=O)=O)CC(C)C)cc1 | 28.7 µM |  |
| CCN(CC)CCNC(=O)c1ccc(C(=O)N[C@@H](Cc2ccccc2)C(=O)N[C@@H](CC(C)C)C(=O)N[C@H](/C=C/S(C)(=O)=O)CC(C)C)cc1 | 120 µM |  |
| CCN(CC)CCNC(=O)c1ccc(C(=O)N[C@@H](Cc2ccccc2)C(=O)N[C@H](C=O)CC(C)C)cc1 | 20.9 µM |  |
| CCN(CC)CCNC(=O)c1ccc(C(=O)N[C@@H](CC(C)C)C(=O)N[C@@H](CC(C)C)C(=O)N[C@H](C=O)CC(C)C)cc1 | 0.64 µM |  |
| CCN(CC)CCNC(=O)c1ccc(C(=O)N[C@@H](Cc2ccccc2)C(=O)N[C@@H](CC(C)C)C(=O)N[C@H](C=O)CC(C)C)cc1 | 11.9 µM |  |
| CC(C)C[C@@H](C=O)NC(=O)[C@H](CC(C)C)NC(=O)[C@H](CC(C)C)NC(=O)OCc1ccccc1 [MG-132] (Cbz-Leu-Leu-Leu-aldehyde) | 0.077 µM |  |
